From ChEMBL document CHEMBL2396596, “Anthraquinone derivatives from Rumex plants and endophytic Aspergillus fumigatus and their effects on diabetic nephropathy” (Bioorg Med Chem Lett, 2013)
The source made the active and inactive calls. The calls are words filed in the database; no cut-off is given here.

Experiments:
[1] = Cytotoxicity against rat HBZY-1 cells assessed as cell viability at 10 uM after 48 hrs by MTT assay; assay type: cell-based; conditions: hbzy-1, 48 h
Procedure, shortened: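 Cells were seeded at 10⁴ per well and held in serum-free medium for 24 h. They were exposed to compound at 10 μM, or left without it, for 48 h. MTT (5 mg/mL stock) was added for 4 h at 37 °C, the formazan was dissolved in DMSO, and A570 was read. Values were normalized to control-medium cells.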

[2] = Antidiabetic nephropathic activity in rat HBZY-1 cells assessed as inhibition of high concentration glucose-induced fibronectin production at 10 uM treated 1 hr before glucose challenge measured after 24 hrs by ELISA; assay type: functional, cell-based
Procedure, shortened: (§1)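 HBZY-1 rat mesangial cells (passages 3–10) were grown in DMEM with 5.6 mM glucose, 20% FCS and 10 mM HEPES. At 80% confluence they were arrested in 0.5% FCS for 24 h, then pretreated with compound for 1 h and stimulated with high glucose (25 mM) for 24 h. Supernatant IL-6, fibronectin or collagen IV was measured by sandwich ELISA, normalized to total cell protein (BCA), and compared by ANOVA.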

[3] = Antidiabetic nephropathic activity in rat HBZY-1 cells assessed as inhibition of high concentration glucose-induced collagen-4 production at 10 uM treated 1 hr before glucose challenge measured after 24 hrs by ELISA; assay type: functional, cell-based; procedure, shortened: as §1
[4] = Antidiabetic nephropathic activity in rat HBZY-1 cells assessed as inhibition of high concentration glucose-induced IL-6 production at 10 uM treated 1 hr before glucose challenge measured after 24 hrs by ELISA; assay type: functional, cell-based; procedure, shortened: as §1
[5] = Antidiabetic nephropathic activity in rat HBZY-1 cells assessed as inhibition of high concentration glucose-induced IL-6 production at 88 uM treated 1 hr before glucose challenge measured after 24 hrs by ELISA; assay type: functional, cell-based
[6] = Antidiabetic nephropathic activity in rat HBZY-1 cells assessed as inhibition of high concentration glucose-induced IL-6 production at 35 uM treated 1 hr before glucose challenge measured after 24 hrs by ELISA; assay type: functional, cell-based; procedure, shortened: as §1

SMILES	Activity [1]	inhibition [2]	inhibition [3]	inhibition [4]	inhibition [5]	inhibition [6]
COc1cc(O)c2c(c1)[C@@](O)([C@@H]1O[C@H](CO)[C@@H](O)[C@H](O)[C@H]1O)c1cc(C)cc(O)c1C2=O	Non-toxic	Active	Active	Active	–	–
Cc1cc(O[C@@H]2O[C@H](CO)[C@@H](O)[C@H](O)[C@H]2O)c(C(=O)c2c(O)cccc2O)c(C(=O)O)c1	Non-toxic	Active	Active	Active	–	–
Cc1cc(O)c2c(c1)[C@@](O)([C@@H]1O[C@H](CO)[C@@H](O)[C@H](O)[C@H]1O)c1cc(O)cc(O)c1C2=O	Non-toxic	Active	Active	–	–	–
COC(=O)c1cc(O)cc(OC)c1C(=O)c1c(O)cc(C)cc1OC	Non-toxic	Active	Active	Active	–	–
CC(=O)OC[C@H]1O[C@@H](Oc2cc(O)cc3c2C(=O)c2c(O)cc(C)cc2C3=O)[C@H](O)[C@@H](O)[C@@H]1O	–	–	–	Active	–	–
COc1cc(C)cc2c1C(=O)c1c(O)cc(O)cc1C2=O	–	–	–	Active	–	–
COc1cc(O)c2c(c1)[C@](O)([C@@H]1O[C@H](CO)[C@@H](O)[C@H](O)[C@H]1O)c1cc(C)cc(O)c1C2=O	–	–	–	Active	–	–
Cc1cc(O)c2c(c1)C(=O)c1cc(O)cc(O[C@@H]3O[C@H](CO)[C@@H](O)[C@H](O)[C@H]3O)c1C2=O	–	–	–	Active	–	–
O=C(O)c1cc(O)c2c(c1)C(=O)c1cccc(O)c1C2=O	–	–	–	–	Active	inactive
O=C1c2cccc(O)c2C(=O)c2c(O)cc(CO)cc21	–	–	–	Active	–	–
COC(=O)c1c(OC)c(O)cc(OC)c1C(=O)c1c(O)cc(C)cc1OC [ASPERFUMIN]	Non-toxic	Active	Active	Active	–	–
Cc1cc(O)c2c(c1)C(=O)c1cccc(O)c1C2=O [CHRYSOPHANOL]	Non-toxic	Active	Active	Active	–	–
Cc1cc(O)c2c(c1)C(=O)c1cc(O)cc(O)c1C2=O [EMODIN]	Non-toxic	Active	Active	Active	–	–
COc1cc(O)c2c(c1)C(=O)c1cc(C)cc(O)c1C2=O [PHYSCION]	Non-toxic	Active	Active	Active	–	–
COc1cc(O)cc2c1C(=O)c1c(O)cc(C)cc1C2=O [QUESTIN]	Non-toxic	Active	Active	Active	–	–
COC(=O)C1=CC(=O)C=C(OC)C12Oc1cc(C)cc(OC)c1C2=O (stereo unspecified) [TRYPACIDIN]	Non-toxic	Active	Active	Active	–	–
